SMILES strings stand for the structures.

One data set can be described thus: Drug metabolism in Sprague-Dawley rat cecal contents assessed as colonic bacteria-mediated rate for final reduction product formation relative to sulfasalazine reduction rate.
Conditions: not given; call rule not given here
Type of data set: ADME. The method in brief:
(§1)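 The reduction was followed by reversed-phase HPLC with photodiode-array detection on a C18 column at 30 °C and 1 mL/min. Elution used a gradient of methanol against 50 mM potassium phosphate buffer, pH 6.8, containing 0.1% tetrabutylammonium hydroxide.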
Regarding `O=C(O)c1cc(C(=O)O)cc([N+](=O)[O-])c1`, the Ratio came to 0.128.
The same measure, in the same setting: the result for `O=C(O)c1cccc([N+](=O)[O-])c1` reads 0.759.
Still for that read-out and setting: the result for `O=C(O)c1cc([N+](=O)[O-])ccc1Cl` reads 1.013; that for `O=C(O)c1ccc([N+](=O)[O-])cc1C(=O)O`, 0.113.
Still for that read-out and setting: the result for `O=C(O)c1cc([N+](=O)[O-])ccc1O` reads 0.45; that for `Cc1ccc([N+](=O)[O-])cc1C(=O)O`, 0.603; that for `O=C(O)c1cc([N+](=O)[O-])cc(C(F)(F)F)c1`, 1.222.
On to `CN(C)c1ccc([N+](=O)[O-])cc1C(=O)O`, for which the Ratio was found to be 0.724.

The nature of the next data set: Drug metabolism in Sprague-Dawley rat cecal contents assessed as accumulation of colonic bacteria-mediated final reduction product level at 2 mM. Type of data set: ADME. The conditions noted are these: 2000 µM. The method in brief: as §1
On to `O=C(O)c1cc(/N=N/c2ccc(O)c(C(=O)O)c2)ccc1O` [OLSALAZINE], for which the Drug metabolism result is on record as “Active”.
Same read-out and setting: to `O=C(O)c1cc(SSc2ccc(O)c(C(=O)O)c2)ccc1O` belongs “Active”; to `O=C(O)c1cc([N+](=O)[O-])ccc1O`, “Active”.

The values are drawn from ChEMBL document CHEMBL2176895, “Bacterial reduction as means for colonic drug delivery: can other chemical groups provide an alternative to the azo bond?” (J Med Chem, 2012).
